Only some compounds are listed: those with a hit (about 2.6% of all), similar ones and a draw of the others.
E-selectin induc: E-selectin induction in HUVECs, primary screen, imaging, HUVEC, immunofluorescence imaging, single point | activation, % at 7.58 µM | normalized: neutral wells 0, TNF-alpha wells 100 | P16581 | 260,000 tested, 0.37% active;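 active = mean E-selectin-positive cell signal at least 10% of the positive control, reached in at least 60% of replicates, without over 20% cell loss; inconclusive = no rule given, readout overlaps actives, possibly toxicity-flagged; inactive = the rest, including those meeting only one limit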
Target sequence (P16581 whole entry, looked up): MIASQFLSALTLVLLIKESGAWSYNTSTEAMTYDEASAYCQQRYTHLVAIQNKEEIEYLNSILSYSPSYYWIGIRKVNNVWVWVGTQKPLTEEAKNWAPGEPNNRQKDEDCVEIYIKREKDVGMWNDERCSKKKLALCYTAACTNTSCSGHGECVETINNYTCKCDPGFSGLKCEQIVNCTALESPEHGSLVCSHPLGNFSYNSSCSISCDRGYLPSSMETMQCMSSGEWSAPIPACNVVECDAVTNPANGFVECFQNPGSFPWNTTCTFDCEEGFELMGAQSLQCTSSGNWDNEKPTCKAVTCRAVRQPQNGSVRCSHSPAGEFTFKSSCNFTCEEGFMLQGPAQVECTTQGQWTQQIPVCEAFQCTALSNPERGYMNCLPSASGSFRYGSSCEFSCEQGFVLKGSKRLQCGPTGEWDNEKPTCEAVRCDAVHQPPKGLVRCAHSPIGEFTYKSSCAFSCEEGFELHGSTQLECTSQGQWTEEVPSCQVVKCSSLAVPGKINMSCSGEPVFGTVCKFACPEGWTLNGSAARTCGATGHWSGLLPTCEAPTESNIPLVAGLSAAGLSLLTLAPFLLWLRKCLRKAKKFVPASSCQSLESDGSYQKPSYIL
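Assay system: HUVEC primary endothelial cells. Input: 3,000 HUVEC seeded per well. Doses: one compound dose added by pin transfer. Read-out basis: % PE-positive cells. Benchmarks: TNF-alpha high, DMSO low. Detection: immunofluorescence imaging. Buffer or medium: EGM-2, gelatin.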
DENV2 CPE rescue: inhibitors of DENV2 cytopathic effect, primary screen, cell-based, plate reader, single concentration | DENV2-infected cells, cytopathic effect rescue | CPE inhibition, % at 9.99 µM | 350,000 tested, 1.7% active | AID 651640, 2012; in the data active = CPE inhibition above about 20%, passing the limit was not always enough; inconclusive = no clear call, values can overlap the other calls; tested in BHK-21 cells;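 note: 0% = median of neutral control wells and 100% = median of positive control wells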
CFTR F508del cor: F508del CFTR correction, initial screen, CFBE line, single point. CFBE cells, YFP halide quenching; stimulated with forskolin plus potentiator P3; % fluorescence drop versus neutral controls. activity (quench increase), % at 7.58 µM. 350,000 tested, 0.36% active. AID 720511, 2013;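 active = mean added fluorescence quench of at least 8% versus neutral control, with both replicates also reaching 8%; inconclusive = only one of the mean or replicate conditions met; inactive = mean below 8% and not both replicates reaching 8%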;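 note: cells transiently co-express mutant CFTR-F508del with the halide-sensitive YFP; corrector assay measuring rescue of mutant channel to the surface after 24 h compound exposure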
ERAP1 inh: human ERAP1 aminopeptidase inhibitors, primary screen, biochemical, single point, plate reader; AID 652197, 2013; inhibition, % at 10.7 µM; Endoplasmic reticulum aminopeptidase 1 (Homo sapiens), Q9NZ08; 340,000 tested, 0.15% active; recombinant ERAP1, Leu-AMC fluorescence, 60 min;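 active = mean replicate inhibition of at least 30%, or all replicates individually reaching that 30% level; inactive = mean below 30% and not every replicate reaching it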;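 note: 0% = neutral control wells and 100% = L-leucinethiol positive control wells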
GSIS activator: GLuc luminescence reporter in INS-1E cells, primary screen for activators of glucose-dependent secretion of insulin | INS-1E GLuc reporter insulin secretion, 2-3 h | activation, % at 16.6 µM | 370,000 tested, 0.61% active | AID 743287, 2014;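 active = lowest replicate activation of at least 40%, so every replicate reaches that level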;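 note: 0% = median of neutral control wells and 100% = median of IBMX positive control wells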
miR-122 sensor: miR-122 Renilla sensor signal increase in Huh7, primary screen, miR-122 inhibitor project, cell-based, single point, plate reader; Huh7 miR-122 Renilla luciferase sensor, 48 h; neutral wells = 0, positive control = 100; activation (reporter increase), % at 12.5 µM; 340,000 tested, 0.3% active;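 active = mean replicate activation score at least 90 and every replicate individually at or above 90; inconclusive = only one of the two criteria met; inactive = neither criterion met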;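 note: higher luciferase means less miR-122 activity so hits act as miR-122 inhibitors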
* hit, by the source's call; ? = inconclusive; nt = no result shown; + = active, no number; ! = repeats disagree; [ ] = dose if it differs, or a comment.

SMILES	E-selectin induc	DENV2 CPE rescue	CFTR F508del cor	ERAP1 inh	GSIS activator	miR-122 sensor
COc1ccc2c3c([nH]c2c1)[C@@H](CO)N(C(=O)NC(C)C)CC31CCN(Cc2ccccc2)CC1	0	-29	-2	nt	1	nt
CN(c1ccccc1)c1nc(N)c([N+](=O)[O-])c(N2CCOCC2)n1	nt	1	1	6	45*	nt
COc1ccc2c3c([nH]c2c1)[C@H](CO)N(Cc1ccccc1F)CC31CN(S(C)(=O)=O)C1	0	12	-1	-2	3	nt
C/C=C/c1ccc([C@H]2[C@@H](CO)N(CC3CCCC3)C23CN(S(=O)(=O)CC)C3)cc1	0	23*	-2	0	4	nt
CCC(=O)Nc1ccc2c(c1)C(=O)N(C)C[C@H](OC)[C@@H](C)CN(C(=O)C1CC1)[C@@H](C)CO2	2	-2	-1	0	2	nt
CCCC(=O)Nc1ccc2c(c1)OC[C@@H](C)N(Cc1nccs1)C[C@@H](C)[C@H](OC)CN(C)C2=O	0	-7	-2	3	-4	nt
CCCNC(=O)NC[C@@H]1CC[C@H]2[C@H](CN2C(=O)C2CCOCC2)O1	nt	-7	0	0	nt	nt
C[C@H]1CN([C@@H](C)CO)S(=O)(=O)c2ccc(C#Cc3cccnc3)cc2O[C@H]1CN(C)C(=O)C1CC1	0	-2	0	5	9	7[16.7 µM]
COc1cc(NC(=O)CN2C(=O)C(=O)N(CC(C)C)C2=O)cc(OC)c1	0	-3	-3	1	43*	10
CO[C@H]1CN(C)C(=O)c2cc(NC(=O)C3CCCC3)ccc2OC[C@H](C)N(CC2CC2)C[C@@H]1C	0	2	0	1	-11	nt
C[C@H](CO)N1C[C@H](C)[C@@H](CN(C)S(C)(=O)=O)OCCCC[C@H](C)Oc2ccc(NC(=O)Nc3ccc(F)cc3)cc2C1=O	0	26*	-1	nt	-3	3[16.7 µM]
CCCCCCN1CCN(C2CN(Cc3ccc(F)cc3)S(=O)(=O)C2)CC1 (stereo not drawn)	-2	31*	2	-4	-22	-3
COc1ccc2c3c([nH]c2c1)[C@@H](CO)N(Cc1ccc(F)cc1)CC31CN(C(=O)NC(C)C)C1	-1	93*	-2	nt	-1	nt
CN1OC[C@@H]2CN(Cc3cc(Cl)cc(Cl)c3)[C@H](c3cccc(-c4ccc(C#N)cc4)c3)C[C@@H]21	0	24*	3	9	5	3
C/C=C/c1ccc([C@H]2[C@@H](CO)N(CCC(F)(F)F)C23CN(C(=O)CC2CC2)C3)cc1	0	65*	2	2	6	nt
COc1cc(CNCc2ccccc2)cc(Cl)c1OC	nt	3	-1	0	-3	-4
CO[C@H]1CN(C)C(=O)c2cc(NC(=O)C3CCCCC3)ccc2OC[C@@H](C)NC[C@@H]1C	0	-8	0	-2	-1	nt
O=C(C[C@H]1CC[C@@H]2NC[C@H](O)COC[C@H]2O1)Nc1nccs1	nt	10	1	nt	9	-6[16.7 µM]
O=c1[nH]c(/C=C/c2ccc(OC(F)F)cc2)nc2c1cnn2-c1ccccc1	nt	nt	nt	nt	85*	nt
CCN1/C(=C/C=C/C=C/C=C/c2sc3ccccc3[n+]2CC)Sc2ccccc21	5	-4	-3	31*	-23	nt
C[C@H](CO)N1C[C@H](C)[C@H](CN(C)C(=O)Nc2ccc(F)cc2)Oc2ncc(C3=CCCCC3)cc2C1=O	1	33*	-4	-2	-26	-13[16.7 µM]
Cc1nc(C(Cl)(Cl)Cl)nc2[nH]ccc(=O)c12	nt	0	-3	1	130*	nt
CC(=O)N1C[C@H]2CON(C)[C@H]2C[C@H]1c1cccc(-c2ccccc2)c1	nt	-7	1	1	nt	-6
COc1ccc2c3c(n(C)c2c1)[C@H](CO)N(C(=O)CN1CCOCC1)CC31CN(Cc2ccncc2)C1	0	37*	1	5	16	nt
C=CCN1C(=O)/C(=C/C=C2/N(CC)c3ccc(S(=O)(=O)N(C)C)cc3N2CC)SC1=S	7	-15	11*	10	-7	nt
SMILES	E-selectin induc	DENV2 CPE rescue	CFTR F508del cor	ERAP1 inh	GSIS activator	miR-122 sensor
CCCNS(=O)(=O)c1ccc(OC)c(Cl)c1Cl	nt	nt	nt	nt	21	33
CO[C@@H]1CC[C@@H]2CCOc3ccc(C#N)cc3C(=O)N(C)C[C@H](C)C(=O)N(C)C[C@@H]1O2	0	0	nt	-2	3	nt
CCc1c(-c2ccccc2F)ncn1Cc1cccc(-c2ccccc2)c1	1	59*	0	-3	-15	nt
O=S(Cc1ccc(Cl)cc1)CC(O)(c1ccccc1)c1ccccc1 (stereo not drawn)	nt	nt	nt	nt	nt	147*
COc1ccc(/C=N/Nc2cc(C)nc(N)n2)cc1	nt	nt	nt	nt	-7	-2
CC1(C(=O)NCC2CCCCC2)CCN1C(=O)Cc1ccc(-c2ccccc2)cc1 (stereo not drawn)	0	-5	1	2	-29	9
CO[C@H]1CN(C)C(=O)c2ccc(NC(=O)C3CCCCC3)cc2OC[C@@H](C)N(C)C[C@@H]1C	0	5	-1	-3	-11	5[16.7 µM]
CC[C@H]1C/C=C\C[C@@H](c2ccc(F)cc2)NC(=O)CCC(=O)N1	nt	nt	nt	nt	2	nt
COc1ccccc1S(=O)(=O)N[C@@H]1CC[C@H](CC(=O)NCc2cc(F)cc(F)c2)O[C@@H]1CO	0	4	-2	0	3	nt
C[C@@H]1CN(C)C(=O)c2cccc(N)c2O[C@@H]1CN(C)C	nt	nt	nt	nt	-5	nt
C=CCOc1ccc(CNCCO)cc1OCC	-2	5	nt	14	8	-7
COCC(=O)Nc1ccc2c(c1)[C@H]1C[C@@H](CC(=O)NCc3cc(F)ccc3F)O[C@@H](CO)[C@H]1O2	0	38*	-3	nt	-8	-2[16.7 µM]
C[C@@H]1CCCCO[C@@H](CN(C)C(=O)C2CCCCC2)[C@@H](C)CN([C@@H](C)CO)C(=O)c2cc(NC(=O)Nc3ccc(F)cc3)ccc2O1	0	21*	0	0	-9	-9[16.7 µM]
Cc1ccc(S(=O)(=O)N(C)C[C@@H]2OCCCC[C@@H](C)Oc3ccc(NC(=O)Nc4cccc5ccccc45)cc3C(=O)N([C@@H](C)CO)C[C@@H]2C)cc1	0	-11	1	2	23	14[16.7 µM]
CC(=O)N(C)C[C@H]1Oc2ncc(-c3ccc(F)cc3)cc2C(=O)N([C@@H](C)CO)C[C@H]1C	0	10	-2	0	15	3[16.7 µM]

Source: PubChem BioAssay (Broad Institute)
